Experimental findings from ChEMBL document CHEMBL1131374, “Inhibition of Fc epsilon RI-mediated activation of mast cells by 2,3,4-trihydropyrimidino[2,1-a]isoquinolines” (J Med Chem, 1998) are described below.

A short description of series [1]: The Hexosaminidase release concentration in CPII mouse mastcells transfected with TNF-alpha 3' reporter gene plasmid was measured. The series is classed as functional. On the technique in general: In a reporter assay the amount or activity of a reporter protein is the signal.
Series [2] in a line: (§1) The Inhibitory potency on CPII mouse mastcells transfected with TNF-alpha 3' reporter gene plasmid was measured by reporter gene assay. It is filed as functional.
Series [3] can be described thus: The cell toxicity on CPII mouse mast cells transfected with TNF-alpha 3' nontranslated sequences reporter gene plasmid. The series is classed as cell-based. The conditions noted are these: read-out: TC50 (the source's name).
Series [4] can be described thus: as §1. The series is classed as functional. The gist of the method: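 Clone 12: CPII cells stably carrying a TNFα promoter–luciferase–TNFα 3′ construct. Cells exposed to compound 1 h, then triggered with (dinitrophenyl)albumin/anti-dinitrophenyl-IgE complex. Luciferase read after 6 h incubation. Screening single dose 10 μM; a hit was over 50% inhibition of induction with under 20% toxicity.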
This is another data set of the same source.

By IC50 is commonly meant the midpoint of a concentration-inhibition curve. Low readings indicate greater potency in that assay, high ones weaker potency in that assay. Turning to `N[C@@H](Cc1ccccc1)C1=Cc2ccccc2C2=NCCCN12`, the figures for the IC50 in series [1] and in series [2] were above 25 µM and above 10 µM, respectively. Moreover, in series [3], the CC50 was above 25 µM.
On to `CC(C)(C)c1ccc(C2=Cc3ccc(NC(=O)Nc4ccc(Cl)cc4Cl)cc3C3=NCCCN23)cc1`, for which the values for the IC50 in series [1] and in series [2] were 17 µM and 3.3 µM, respectively. Besides, in series [3], the CC50 came to 5.8 µM.
With `COc1cc(C2=Cc3ccccc3C3=NCCCN23)cc(OC)c1OC`, the figures for the IC50 in series [1] and in series [4] were above 25 µM and above 10 µM, respectively. In addition, in series [3], the CC50 is above 10 µM.
Consider `C1=C(/C=C/c2ccccc2)N2CCCN=C2c2ccccc21`, for which the IC50 in series [1] was 4.1 µM; in series [2], above 10 µM. Also, in series [3], the CC50 is above 10 µM.
As to `CC(C)(C)c1ccc(C2=Cc3ccccc3C3=NCCCN23)cc1`, the IC50 is 0.7 µM in series [1] and 0.9 µM in series [2]. Besides, in series [3], the CC50 was 5.7 µM.
Take `Clc1ccc(OCC2=Cc3ccccc3C3=NCCCN23)cc1`: the IC50 in series [1] is above 25 µM; in series [4], 9 µM. Also, the CC50 in series [3] was above 10 µM.
`CC(C)(C)c1ccc(C2=Cc3ccc(NC(=O)Cc4ccccn4)cc3C3=NCCCN23)cc1`: the IC50 in series [1] and in series [2] was 4.8 µM in each case. Also, the CC50 in series [3] amounted to 8.8 µM.
Consider `C1=C(c2ccccc2)N2CCCN=C2c2ccccc21`, for which the IC50 was 12 µM in series [1] and above 10 µM in series [4]. Also, the CC50 in series [3] was above 10 µM.
As to `CCOc1ccc(CC2=C(c3ccc(CCc4ccccc4)cc3)N3CCCN=C3c3ccccc32)cc1`, the values for the IC50 in series [1] and in series [2] were 2.6 µM and 0.9 µM, respectively. Further, the CC50 in series [3] stood at 9 µM.
As for `c1ccc(CCc2ccc(C3=C(Cc4ccccc4)c4ccccc4C4=NCCCN43)cc2)cc1`, the IC50 was 0.9 µM in series [1] and 0.6 µM in series [2]. Also, the CC50 in series [3] came to 2.2 µM.
As for `CCCCC1=C(c2ccc(CCc3ccccc3)cc2)N2CCCN=C2c2ccccc21`, the IC50 stood at 0.3 µM in series [1] and 0.2 µM in series [2]. In addition, in series [3], the CC50 was determined as 2.7 µM.
Regarding `CCCCCCC1=Cc2ccccc2C2=NCCCN12`, the IC50 is 4.5 µM in series [1] and above 10 µM in series [4]. Also, the CC50 in series [3] is above 10 µM.
For the compound `CC(C)(C)c1ccc(C2=C(Cc3ccccc3)c3ccccc3C3=NCCCN32)cc1`, the IC50 in series [1] came out at 2.9 µM; in series [2], 2 µM. Moreover, in series [3], the CC50 was found to be 5 µM.
Taken in the same sequence, the figures for `C1=C(c2ccc(OCc3ccccc3)cc2)N2CCCN=C2c2ccccc21` were 0.9 µM, 0.8 µM and 3.5 µM.
With `CN(C)CCC1=C(c2ccc(C(C)(C)C)cc2)N2CCCN=C2c2ccccc21`, the IC50 in series [1] and in series [2] was above 10 µM each time. Besides, the CC50 in series [3] is above 10 µM.
As for `C1=C(c2ccc(-c3ccccc3)cc2)N2CCCN=C2c2ccccc21`, the values for the IC50 in series [1] and in series [4] were 1.7 µM and 1.5 µM, respectively. Moreover, the CC50 in series [3] was found to be 3.9 µM.
Consider `CC(C)(C)c1ccc(C2=Cc3ccc(N(Cc4ccccc4)Cc4ccccc4)cc3C3=NCCCN23)cc1`, for which the IC50 in series [1] and in series [2] was 0.6 µM in each case. Further, the CC50 in series [3] worked out at 2.6 µM.
For `Clc1ccc(C2=Cc3ccccc3C3=NCCCN23)cc1`, the IC50 in series [1] was 5.5 µM; in series [4], above 10 µM. Further, the CC50 in series [3] is above 10 µM.
Take `C[Si](C)(C)c1ccc(C2=C(Cc3ccccc3)c3ccccc3C3=NCCCN32)cc1`: the IC50 in series [1] is 1.2 µM; in series [2] it was 0.8 µM. Moreover, the CC50 in series [3] came out at 5.5 µM.
As for `CC(C)(C)c1ccc(C2=Cc3ccc(N/C(S)=N/C4CCCCC4)cc3C3=NCCCN23)cc1`, the IC50 in series [1] came out at 3.3 µM; in series [2], 2.6 µM. Further, in series [3], the CC50 amounted to 9.9 µM.
Consider `CCCCC1=C(c2ccc(C(C)(C)C)cc2)N2CCCN=C2c2ccccc21`, for which the IC50 in series [1] turned out to be 0.6 µM; in series [2], 0.3 µM. For the same compound, the CC50 in series [3] worked out at 2.1 µM.
Taken in the same sequence, the figures for `CC(C)(C)c1ccc(C2=Cc3ccc(N)cc3C3=NCCCN23)cc1` were 3 µM, 1.7 µM and 7.8 µM.
Turning to `CC1=Cc2ccccc2C2=NCCCN12`, the values for the IC50 in series [1] and in series [4] were above 25 µM and above 10 µM, respectively. Further, the CC50 in series [3] is above 10 µM.
Consider `CC(C)(C)c1ccc(C2=Cc3ccc(NC(=O)NC4CCCCC4)cc3C3=NCCCN23)cc1`, for which the IC50 in series [1] turned out to be 2.1 µM; in series [2], 1.7 µM. Further, the CC50 in series [3] is 4.8 µM.
For the compound `C1=C(c2ccc(CCc3ccccc3)cc2)N2CCCN=C2c2ccccc21`, the half-maximal inhibitory concentration (IC50) in series [1] was found to be 0.5 µM; in series [4] it was 0.7 µM. In addition, the CC50 in series [3] was found to be 2.1 µM.
Take `C1=C(Cc2ccccc2)c2ccccc2C2=NCCCN12`: the IC50 in series [1] and in series [4] was above 10 µM each time. Further, the CC50 in series [3] was above 10 µM.
`CCOc1ccc(CC2=C(CCCc3cccc4ccccc34)N3CCCN=C3c3ccccc32)cc1`: the IC50 came out at 3.5 µM in series [1] and 1.5 µM in series [2]. In addition, in series [3], the CC50 is 5.5 µM.
For `C[Si](C)(C)c1ccc(C2=Cc3ccccc3C3=NCCCN23)cc1`, the figures for the IC50 in series [1] and in series [4] were 0.5 µM and 0.8 µM, respectively. For the same compound, in series [3], the CC50 amounted to 3.2 µM.
